Results published in ChEMBL document CHEMBL1765010, “Reversible competitive α-ketoheterocycle inhibitors of fatty acid amide hydrolase containing additional conformational constraints in the acyl side chain: orally active, long-acting analgesics” (J Med Chem, 2011).
Calls of active or inactive are those of the source. No cut-off for these calls is given here.

Key:
[1] = system: Mus musculus; experiment: Inhibition of FAAH in C57Bl/6J mouse brain assessed as increase of N-palmitoyl ethanolamine level at 50 mg/kg, po after 1 hr relative to control; format: functional
Summary of the method: (§1)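 Male C57Bl/6J mice (<6 months, 20–28 g) given compound orally as a PEG300 solution at 10, 25 or 50 mg/kg, with 3 mice per group in the 50 mg/kg p.o. comparison; brains collected 1 h post-dose. Lipids extracted in CHCl3:MeOH:Tris pH 8.0 with deuterated internal standards, then measured by C18 LC-ESI-MS/MS relative to vehicle-treated mice.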

[2] = system: Mus musculus; experiment: Inhibition of FAAH in po dosed C57Bl/6J mouse brain assessed as increase of anandamide level after 1 hr relative to control; format: functional, organism-based
Summary of the method: (§2)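 Male C57Bl/6J mice (<6 months, 20–28 g) given a single oral dose as a PEG300 solution. Brains were homogenized in CHCl3:MeOH:Tris pH 8.0 containing deuterated internal standards. The organic extract was analysed by reverse-phase C18 LC–ESI triple-quadrupole MS for anandamide, PEA, OEA and 2-AG. Dose series (10, 25, 50 mg/kg) was sampled at 1 h; the 50 mg/kg time course ran to 9 h. Three mice per group in the i.p./p.o. comparison.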

[3] = system: Mus musculus; experiment: Inhibition of FAAH in C57Bl/6J mouse brain assessed as increase of anandamide level at 30 mg/kg, ip after 1 hr relative to control; format: functional; settings: route intraperitoneal
Summary of the method: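 Male C57Bl/6J mice (<6 months, 20–28 g) dosed i.p. at 30 mg/kg in 18:1:1 saline:ethanol:emulphor emulsion; brains taken 1 h later. One mouse in the initial screen, 3 per group in the follow-up. Brain homogenized in CHCl3:MeOH:Tris pH 8.0 with deuterated lipid standards; organic extract quantified by reverse-phase C18 LC-ESI-MS/MS against vehicle controls.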

[4] = system: Mus musculus; experiment: Inhibition of FAAH in C57Bl/6J mouse brain assessed as increase of 2-arachidonoylglycerol level at 50 mg/kg, po after 1 hr relative to control; format: functional; summary of the method: as §1
[5] = system: Mus musculus; experiment: Toxicity in C57BL/6 mouse assessed as catalepsy at 50 mg/kg, po; format: organism-based; parameters: dose 50 mg/kg, route oral; settings: in vivo
[6] = system: Mus musculus; experiment: Inhibition of FAAH in C57Bl/6J mouse brain assessed as increase of anandamide level at 10 to 50 mg/kg, po after 1.5 to 3 hrs; format: functional, organism-based
[7] = system: Mus musculus; experiment: Inhibition of FAAH in C57Bl/6J mouse brain assessed as increase of anandamide level at 50 mg/kg, po; format: functional, organism-based; parameters: dose 50 mg/kg; settings: TDE = time-dependent effect; summary of the method: as §2
[8] = target: T1, Fatty-acid amide hydrolase 1 (Homo sapiens) (UniProt O00519); experiment: Reversible inhibition of full-length human FAAH expressed in COS-7 cells by Lineweaver-Burk analysis; format: cell-based
T1 sequence (whole entry): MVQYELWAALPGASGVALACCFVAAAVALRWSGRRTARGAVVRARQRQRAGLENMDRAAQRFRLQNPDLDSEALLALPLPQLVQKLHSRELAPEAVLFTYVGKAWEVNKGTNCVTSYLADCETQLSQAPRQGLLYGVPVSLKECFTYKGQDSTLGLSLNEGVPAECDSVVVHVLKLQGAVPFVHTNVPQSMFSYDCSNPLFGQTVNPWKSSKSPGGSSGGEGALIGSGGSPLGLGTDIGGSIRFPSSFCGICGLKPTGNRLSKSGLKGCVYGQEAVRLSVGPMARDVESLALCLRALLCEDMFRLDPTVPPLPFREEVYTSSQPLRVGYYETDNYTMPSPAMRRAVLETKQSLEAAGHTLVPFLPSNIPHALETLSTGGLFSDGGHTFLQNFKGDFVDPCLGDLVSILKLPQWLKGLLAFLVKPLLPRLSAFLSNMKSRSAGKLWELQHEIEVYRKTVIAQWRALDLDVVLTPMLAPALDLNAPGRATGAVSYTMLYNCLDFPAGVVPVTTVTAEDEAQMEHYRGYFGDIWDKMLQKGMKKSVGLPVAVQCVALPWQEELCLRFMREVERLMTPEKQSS
Summary of the method: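 Solubilized membrane lysate of COS-7 cells transiently transfected with full-length human FAAH cDNA. Aliquots quenched in 0.1 N HCl at three times; oleamide/oleic acid extracted into EtOAc and separated by TLC. Initial rates (≤10–20% conversion) analysed by Lineweaver–Burk plot.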

[9] = target: T2, Fatty-acid amide hydrolase 1 (Rattus norvegicus, UniProt P97612); experiment: Inhibition of rat recombinant FAAH expressed in Escherichia coli assessed as [14C]-labeled oleamide to oleic acid conversion
T2 sequence (P97612 whole entry): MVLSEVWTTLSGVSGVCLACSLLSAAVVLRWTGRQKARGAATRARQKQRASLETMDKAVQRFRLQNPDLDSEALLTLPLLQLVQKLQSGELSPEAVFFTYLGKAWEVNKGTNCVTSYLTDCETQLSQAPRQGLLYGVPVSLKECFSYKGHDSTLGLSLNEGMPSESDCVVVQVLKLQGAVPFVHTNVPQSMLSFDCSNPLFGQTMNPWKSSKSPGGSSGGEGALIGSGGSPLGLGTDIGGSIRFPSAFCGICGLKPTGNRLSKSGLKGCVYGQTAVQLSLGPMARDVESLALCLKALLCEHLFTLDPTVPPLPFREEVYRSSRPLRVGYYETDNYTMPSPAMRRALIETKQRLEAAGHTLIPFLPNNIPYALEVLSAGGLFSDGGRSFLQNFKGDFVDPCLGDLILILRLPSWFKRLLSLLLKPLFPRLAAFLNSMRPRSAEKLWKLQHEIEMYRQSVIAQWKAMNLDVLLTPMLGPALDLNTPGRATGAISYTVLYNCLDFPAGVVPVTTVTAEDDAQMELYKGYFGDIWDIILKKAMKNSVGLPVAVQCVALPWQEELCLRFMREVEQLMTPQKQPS

Q: For `O=C(c1ncc(-c2ccccn2)o1)[C@H]1CCc2cc(Oc3ccccc3)ccc2C1`, which fold change (FC) [1] is on record?
A: 7.7

Q: What about the Activity [2] of the same molecule?
A: Dose-dependent effect

Q: And the “fold change (FC)” value [3]?
A: 5.1

Q: What about the “fold change (FC)” value [4] of the same molecule?
A: 1.4

Q: What about the Activity [5] of the same molecule?
A: Non-toxic

Q: And the Activity [6]?
A: Active

Q: What about the Activity [7] of the same molecule?
A: tde

Q: And the inhibition [8]?
A: Active

Q: What about the Ki [9] of the same molecule?
A: 4.4 nM
